Assay [1] addresses 5-hydroxytryptamine receptor 2A (Rattus norvegicus) (UniProt P14842). Put plainly: The binding affinity was evaluated on 5-hydroxytryptamine 2A receptor expressed in rat cortex by using [3H]ketanserin as radioligand. Put shortly: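 Rat cerebral cortex membranes in Tris-HCl pH 7.4 with 10 μM pargyline and 0.1% ascorbic acid. Incubated 20 min at 37 °C with 0.7–1.3 nM [3H]ketanserin. Nonspecific binding with 2 μM ketanserin. Filtration and scintillation counting. Ki by Cheng-Prusoff. 2–3 experiments in triplicate.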

In assay [2] the target is T1, Alpha-1D adrenergic receptor (Homo sapiens) (UniProt P25100).
T1 sequence (whole entry): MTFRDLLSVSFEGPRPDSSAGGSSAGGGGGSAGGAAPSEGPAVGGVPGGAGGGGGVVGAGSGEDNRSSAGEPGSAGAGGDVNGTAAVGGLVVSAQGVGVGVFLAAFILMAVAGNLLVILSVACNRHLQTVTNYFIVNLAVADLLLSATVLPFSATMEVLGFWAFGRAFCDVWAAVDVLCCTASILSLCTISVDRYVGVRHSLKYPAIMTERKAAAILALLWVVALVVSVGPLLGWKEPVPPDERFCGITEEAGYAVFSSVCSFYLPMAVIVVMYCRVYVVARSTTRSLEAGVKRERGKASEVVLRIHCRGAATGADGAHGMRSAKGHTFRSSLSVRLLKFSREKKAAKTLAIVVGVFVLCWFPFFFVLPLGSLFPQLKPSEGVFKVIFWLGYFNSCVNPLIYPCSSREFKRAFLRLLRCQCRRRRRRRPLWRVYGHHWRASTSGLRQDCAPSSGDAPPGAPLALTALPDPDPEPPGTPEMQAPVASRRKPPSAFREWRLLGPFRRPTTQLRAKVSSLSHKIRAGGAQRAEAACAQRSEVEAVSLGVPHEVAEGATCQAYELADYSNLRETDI
Put plainly: The binding affinity was evaluated on cloned human Alpha-1D adrenergic receptor expressed in chinese hamster ovary(CHO) cells by using [3H]-prazosin as radioligand. Format: cell-based. In short, it runs like this:
(§1)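 Membranes (30 μg protein) from CHO cells stably expressing each human α1 subtype, in 50 mM Tris-HCl pH 7.4. Incubated with 0.1–0.4 nM [3H]prazosin for 30 min at 25 °C, competitor 1 pM–10 μM. Nonspecific binding with 10 μM phentolamine. Ki by Cheng-Prusoff. 2–3 experiments in triplicate.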

Assay [3] deals with T2, Alpha-1A adrenergic receptor (Rattus norvegicus) (UniProt P43140).
T2 sequence (whole entry): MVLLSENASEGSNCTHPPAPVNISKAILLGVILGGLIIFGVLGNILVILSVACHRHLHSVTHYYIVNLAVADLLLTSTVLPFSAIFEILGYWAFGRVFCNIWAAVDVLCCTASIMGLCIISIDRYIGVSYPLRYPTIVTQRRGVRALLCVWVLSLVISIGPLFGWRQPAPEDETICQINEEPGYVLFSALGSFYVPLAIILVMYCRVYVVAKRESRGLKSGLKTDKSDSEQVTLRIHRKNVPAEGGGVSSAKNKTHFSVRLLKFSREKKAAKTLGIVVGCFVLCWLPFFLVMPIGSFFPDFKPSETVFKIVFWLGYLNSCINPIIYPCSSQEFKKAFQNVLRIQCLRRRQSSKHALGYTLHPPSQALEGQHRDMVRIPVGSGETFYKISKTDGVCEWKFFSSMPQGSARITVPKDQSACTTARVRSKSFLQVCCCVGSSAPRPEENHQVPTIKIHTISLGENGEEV
Put plainly: Antagonist affinity was expressed as apparent pKb at Alpha-1A adrenergic receptor on isolated rat prostatic vas deferens (alpha1A). The format is functional, tissue-based. Put shortly: (§2)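 Rat prostatic vas deferens in Tyrode with 0.1 μM cocaine. Equilibrated 60 min, primed twice with 10 μM noradrenaline, then a control cumulative (–)-noradrenaline curve recorded isometrically. Antagonist equilibrated 30 min before a repeat curve. Apparent pKb = log(DR−1) − log[B], with DR as the ratio of agonist EC50 with/without antagonist. 2–3 antagonist concentrations, each tested four times.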

Assay [4] deals with T2, Alpha-1A adrenergic receptor (Rattus norvegicus). Kind of assay: Antagonist affinity was expressed as apparent pKb at alpha-1 adrenoceptors on isolated rat prostatic vas deferens (Alpha-1A adrenergic receptor). The format is functional, tissue-based. In short, it runs like this: as §2
Assay [5] concerns the target T3, Alpha-1D adrenergic receptor (Rattus norvegicus) (UniProt P23944).
T3 sequence (whole entry): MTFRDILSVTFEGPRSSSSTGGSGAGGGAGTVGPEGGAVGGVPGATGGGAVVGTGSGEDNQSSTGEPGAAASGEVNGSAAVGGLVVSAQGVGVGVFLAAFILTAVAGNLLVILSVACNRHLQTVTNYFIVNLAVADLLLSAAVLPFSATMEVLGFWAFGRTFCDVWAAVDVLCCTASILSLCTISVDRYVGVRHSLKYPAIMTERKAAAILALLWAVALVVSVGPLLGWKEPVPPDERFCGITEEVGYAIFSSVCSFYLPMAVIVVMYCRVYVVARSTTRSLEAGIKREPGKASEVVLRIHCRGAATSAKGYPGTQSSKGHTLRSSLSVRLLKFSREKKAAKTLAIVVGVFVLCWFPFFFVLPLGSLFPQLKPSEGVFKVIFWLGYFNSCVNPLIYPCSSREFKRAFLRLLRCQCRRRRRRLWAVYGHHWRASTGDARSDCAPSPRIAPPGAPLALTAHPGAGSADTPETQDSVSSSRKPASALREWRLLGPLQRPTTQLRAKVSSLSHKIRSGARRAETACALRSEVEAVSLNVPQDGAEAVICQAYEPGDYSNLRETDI
Kind of assay: Antagonist affinity was expressed as apparent pKb at alpha-1D adrenergic receptor on isolated rat thoracic aorta (Alpha-1D adrenergic receptor). Format: functional, tissue-based. In short, it runs like this: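 Helicoidal strips of rat thoracic aorta at 1 g tension, with 0.1 μM cocaine and 1 μM propranolol. After ≥1 h equilibration, cumulative (–)-noradrenaline curves at 30-min intervals; the third served as control. Antagonist equilibrated 30 min before the fourth curve. Apparent pKb from log(DR−1) − log[B], 2–3 antagonist concentrations, each tested four times.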

In assay [6] the target is T4, Alpha-1B adrenergic receptor (Homo sapiens) (UniProt P35368).
T4 sequence (whole entry): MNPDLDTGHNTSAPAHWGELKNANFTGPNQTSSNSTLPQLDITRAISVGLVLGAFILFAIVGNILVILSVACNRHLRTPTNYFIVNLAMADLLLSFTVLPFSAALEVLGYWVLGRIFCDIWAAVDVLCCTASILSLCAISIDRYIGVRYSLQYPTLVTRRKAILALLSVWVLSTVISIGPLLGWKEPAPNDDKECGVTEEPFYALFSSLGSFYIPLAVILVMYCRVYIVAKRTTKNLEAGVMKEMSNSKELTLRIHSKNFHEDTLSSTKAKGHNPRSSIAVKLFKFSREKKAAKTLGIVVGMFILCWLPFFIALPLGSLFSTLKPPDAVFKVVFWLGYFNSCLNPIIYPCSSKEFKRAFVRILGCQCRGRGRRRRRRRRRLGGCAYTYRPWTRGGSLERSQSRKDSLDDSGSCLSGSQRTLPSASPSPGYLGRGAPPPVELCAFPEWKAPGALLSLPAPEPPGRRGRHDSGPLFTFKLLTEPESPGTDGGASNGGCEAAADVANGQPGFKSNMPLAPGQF
Kind of assay: The binding affinity was evaluated on cloned human alpha-1B adrenergic receptor expressed in chinese hamster ovary(CHO) cells by using [3H]prazosin as radioligand. Format: cell-based. In short, it runs like this: as §1

Chain of 5-hydroxytryptamine receptor 2A (Rattus norvegicus) (P14842 whole entry): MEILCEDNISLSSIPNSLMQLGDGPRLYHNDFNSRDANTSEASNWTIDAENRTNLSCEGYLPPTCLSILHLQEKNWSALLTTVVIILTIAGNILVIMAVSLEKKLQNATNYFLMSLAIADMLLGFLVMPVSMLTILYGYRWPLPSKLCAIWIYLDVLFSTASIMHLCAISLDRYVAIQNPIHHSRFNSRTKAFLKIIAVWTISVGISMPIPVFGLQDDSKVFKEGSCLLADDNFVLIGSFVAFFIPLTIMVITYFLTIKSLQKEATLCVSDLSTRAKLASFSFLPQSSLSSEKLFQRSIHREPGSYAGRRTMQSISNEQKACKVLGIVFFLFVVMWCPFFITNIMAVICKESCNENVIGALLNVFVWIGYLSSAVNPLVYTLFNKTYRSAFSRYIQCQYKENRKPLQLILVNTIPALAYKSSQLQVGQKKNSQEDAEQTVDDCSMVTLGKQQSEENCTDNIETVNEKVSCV

Regarding `COc1cccc(OC)c1OCCNCC1Oc2ccccc2CC1c1ccccc1` (stereo in doubt; 7), the values for the pKi in assay [1] and in assay [2] were less than 6 and 7.28, respectively. Besides, in assay [3], the pKb stood at 7.36.
For `COc1cccc(OC)c1OCCNCC1C(=O)c2ccccc2OC1c1ccccc1` (centres undefined), the pKi came out at 6.2 in assay [1] and 6.84 in assay [6]. Also, the pKb in assay [4] came out at 7.88; in assay [5], 6.98.
On to `COc1cccc(OC)c1OCCNCCOc1ccccc1OCc1ccccc1`, for which the pKi in assay [2] stood at 10.2. Also, the pKb in assay [3] was determined as 8.39.
